# Legend:
# [1] = Inhibition of Hh signaling pathway in mouse NIH3T3 cells incubated for 48 hrs by Gli luciferase reporter assay; type: cell-based; settings: NIH3T3, 48 h
# Summary of the method: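 Reporter cells were seeded in 96-well plates, incubated overnight, then treated for 48 h. Lysate luciferase activity was measured with a dual-luciferase system, and firefly signal was normalised to Renilla.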
# BXPC-3 [2] = experiment: Antiproliferative activity against human BXPC-3 cells assessed as inhibition of cell viability incubated for 48 hrs by MTT assay; type: functional, cell-based; settings: BXPC-3, 48 h
# Summary of the method: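 Cells in log phase were seeded at 8,000-10,000/well and allowed to adhere overnight at 37 °C, 5% CO2. Compound from DMSO stock, diluted in medium, was applied for 48 h; controls got drug-free medium, blanks held medium only. MTT (5 mg/mL stock) 4 h, formazan dissolved in DMSO, A490 read. Viability was blank-corrected against untreated cells; IC50 came from a fitted curve; three separate experiments.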
# PANC-1 [3] = experiment: Inhibition of Hh signaling pathway in human PANC-1 cells assessed as reduction in Gli1 level incubated for 48 hrs by Western blot analysis; type: cell-based; settings: dose 2.5-10 µM
# Summary of the method: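 Cells were treated in 6-well plates for 48 h, lysed by sonication in RIPA with PMSF, and quantified by BCA. 20-30 μg protein was run on 6-12% gradient SDS-PAGE and transferred to PVDF. Membranes were blocked 2 h at room temperature, probed with anti-Gli1 overnight at 4 °C and secondary 1.5 h at room temperature, then developed by ECL. Densitometry was normalised to β-actin; three separate experiments.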
# BXPC-3 [4] = experiment: Inhibition of cell migration in human BXPC-3 cells incubated for 24 hrs by wound healing assay; type: functional, cell-based; settings: dose 2.5-10 µM
# Summary of the method: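 Monolayers at 80-90% confluence were scratched with a cross and washed three times with PBS. Eight fields were imaged at 0 h. Cells were then incubated with compound in medium containing 2% FBS, and the same fields were re-imaged at 24 h (100×). Closure % = (area 0 h − area 24 h)/area 0 h × 100; n = 3.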
# PANC-1 [5] = experiment: Induction of apoptosis in human PANC-1 cells assessed as viable cells at 2.5 uM incubated for 48 hrs by Annexin V-FITC/PI staining based flow cytometry (reference value: 93.2 %); type: functional; settings: read-out: Activity
# PANC-1 [6] = experiment: Induction of apoptosis in human PANC-1 cells assessed as early apoptotic cells at 2.5 uM incubated for 48 hrs by Annexin V-FITC/PI staining based flow cytometry (reference value: 1.88 %); type: functional
# PANC-1 [7] = experiment: Induction of apoptosis in human PANC-1 cells assessed as early apoptotic cells at 5 uM incubated for 48 hrs by Annexin V-FITC/PI staining based flow cytometry (reference value: 1.88 %); type: functional
# PANC-1 [8] = experiment: Induction of apoptosis in human PANC-1 cells assessed as viable cells at 8 uM incubated for 48 hrs by Annexin V-FITC/PI staining based flow cytometry (reference value: 93.2 %); type: functional; settings: read-out: Activity
# PANC-1 [9] = experiment: Induction of apoptosis in human PANC-1 cells assessed as late apoptotic cells at 8 uM incubated for 48 hrs by Annexin V-FITC/PI staining based flow cytometry (reference value: 2.74 %); type: functional
# PANC-1 [10] = experiment: Induction of apoptosis in human PANC-1 cells assessed as viable cells at 10 uM incubated for 48 hrs by Annexin V-FITC/PI staining based flow cytometry (reference value: 93.2 %); type: functional; settings: read-out: Activity
# PANC-1 [11] = experiment: Induction of apoptosis in human PANC-1 cells assessed as early apoptotic cells at 10 uM incubated for 48 hrs by Annexin V-FITC/PI staining based flow cytometry (reference value: 1.88 %); type: functional
# BXPC-3 [12] = experiment: Induction of apoptosis in human BXPC-3 cells assessed as viable cells at 2.5 uM incubated for 48 hrs by Annexin V-FITC/PI staining based flow cytometry (reference value: 91.5 %); type: functional; settings: read-out: Activity
# BXPC-3 [13] = experiment: Induction of apoptosis in human BXPC-3 cells assessed as necrotic cells at 5 uM incubated for 48 hrs by Annexin V-FITC/PI staining based flow cytometry (reference value: 0.71 %); type: functional
# BXPC-3 [14] = experiment: Induction of apoptosis in human BXPC-3 cells assessed as necrotic cells at 8 uM incubated for 48 hrs by Annexin V-FITC/PI staining based flow cytometry (reference value: 0.71 %); type: functional
# PANC-1 [15] = experiment: Induction of cell cycle arrest in human PANC-1 cells assessed as accumulation at G1 phase at 2.5 uM incubated for 48 hrs by PI/RNase staining based flow cytometry (reference value: 82.0 %); type: functional
# PANC-1 [16] = experiment: Induction of cell cycle arrest in human PANC-1 cells assessed as accumulation at G1 phase at 5 uM incubated for 48 hrs by PI/RNase staining based flow cytometry (reference value: 82.0 %); type: functional
# BXPC-3 [17] = experiment: Induction of cell cycle arrest in human BXPC-3 cells assessed as accumulation at G2 phase at 2.5 uM incubated for 48 hrs by PI/RNase staining based flow cytometry (reference value: 8.15 %); type: functional
# BXPC-3 [18] = experiment: Induction of cell cycle arrest in human BXPC-3 cells assessed as accumulation at G1 phase at 5 uM incubated for 48 hrs by PI/RNase staining based flow cytometry (reference value: 84.2 %); type: functional
# BXPC-3 [19] = experiment: Induction of cell cycle arrest in human BXPC-3 cells assessed as accumulation at G1 phase at 10 uM incubated for 48 hrs by PI/RNase staining based flow cytometry (reference value: 84.2 %); type: functional
# BXPC-3 [20] = experiment: Induction of cell cycle arrest in human BXPC-3 cells assessed as accumulation at G2 phase at 10 uM incubated for 48 hrs by PI/RNase staining based flow cytometry (reference value: 8.15 %); type: functional
# [21] = Toxicity in BALB/c nude mouse xenografted with human BxPC-3 cells assessed as body weight loss at 5 to 15 mg/kg, ip qd for 21 days; settings: in vivo, 504 h
# BxPC-3 [22] = experiment: Antitumor activity aginst human BxPC-3 cells xenografted in BALB/c nude mouse assessed as decrease in tumor volume at 15 mg/kg, ip qd for 21 days relative to control; set-up: scale not given: the % may be the effect or the level left; settings: time 21 day
# [23] = Toxicity in BALB/c nude mouse xenografted with human BxPC-3 cells assessed as necrosis in heart at 5 to 15 mg/kg, ip qd for 21 days by H and E staining based analysis; settings: in vivo, 504 h
# [24] = Toxicity in BALB/c nude mouse xenografted with human BxPC-3 cells assessed as cellular edema in heart at 5 to 15 mg/kg, ip qd for 21 days by H and E staining based analysis; settings: in vivo, 504 h
# [25] = Toxicity in BALB/c nude mouse xenografted with human BxPC-3 cells assessed as tissue fibrosis in spleen at 5 to 15 mg/kg, ip qd for 21 days by H and E staining based analysis; settings: in vivo, 504 h
# [26] = Toxicity in BALB/c nude mouse xenografted with human BxPC-3 cells assessed as inflammatory infiltration in kidneys at 5 to 15 mg/kg, ip qd for 21 days by H and E staining based analysis; settings: in vivo, 504 h
structure (smiles),measurement,setting,value
CN(C)Cc1ccc(NC(=O)c2ccc(Nc3nccc(-c4cccnc4)n3)cc2)cc1,IC50,[1],2.7 nM
same,IC50,BXPC-3 [2],3.57 µM
same,inhibition,PANC-1 [3],Dose-dependent-effect
same,inhibition,BXPC-3 [4],Dose-dependent-effect
same,viability at 2.5 µM,PANC-1 [5],90.7%
same,Activity,PANC-1 [6],1.97%
same,Activity,PANC-1 [7],3.29%
same,viability at 8 µM,PANC-1 [8],85.9%
same,Activity,PANC-1 [9],8.97%
same,viability at 10 µM,PANC-1 [10],71%
same,Activity,PANC-1 [11],4.09%
same,viability at 2.5 µM,BXPC-3 [12],88.5%
same,Activity,BXPC-3 [13],1.02%
same,Activity,BXPC-3 [14],2.47%
same,Activity,PANC-1 [15],83.7%
same,Activity,PANC-1 [16],84.2%
same,Activity,BXPC-3 [17],11.3%
same,Activity,BXPC-3 [18],83.9%
same,Activity,BXPC-3 [19],92.9%
same,Activity,BXPC-3 [20],2.98%
same,Activity,[21],Non-toxic
same,Activity,BxPC-3 [22],82%
same,Activity,[23],Non-toxic
same,Activity,[24],Non-toxic
same,Activity,[25],Non-toxic
same,Activity,[26],Non-toxic

# From ChEMBL document CHEMBL6092204, “Synthesis of pyridyl pyrimidine hedgehog signaling pathway inhibitors and their antitumor activity in human pancreatic cancer” (Eur J Med Chem, 2024)
